# Tn6 DDE FP = DD(E)-Tn6 binding inhibition, primary FP screen | P02675 | Fibrin DD(E) TRITC-Tn6 fluorescence polarization displacement | inhibition, % at 8.3 µM | 370,000 tested, 0.21% active | AID 720509;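 active = inhibition above a per-campaign cutoff: mean of compounds within control limits plus 3 SD, cut at about 15% in these data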;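 also: 0% = median of all compound wells on the plate and 100% = blocking peptide control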
# mABHD4 FP = inhibitors of mouse ABHD4. Q8VD66. purified mABHD4, FP-Rh probe fluorescence polarization. inhibition, % at 8.92 µM. 370,000 tested, 0.54% active;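 active = inhibition exceeding the mean over every tested compound plus 3 SD, cut at about 30% in these data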;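 also: 0% = plate median of compound wells and 100% = S159A mutant with DMSO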
#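 system = mouse ABHD4 enzyme, wild type | medium = HEPES pH 7.0, NaCl, Pluronic buffer | also added = FP-Rh probe | incubation = Enzyme–compound pre-incubation 45 min, then probe 60 min, both 25 °C | technique = fluorescence polarization, excitation 525 nm, emission 598 nm, BODIPY TMR filters | controls = S159A mutant high control, sample median low control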
# Tn7 DDE FP = DD(E)-Tn7 binding inhibition, primary FP screen; inhibition, % at 8.3 µM; 370,000 tested, 0.13% active; FP displacement of FITC-Tn7 peptide from fibrin DD(E); 0% = median of compound wells per plate; P02675; AID 720508;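 active = inhibition above the mean of compounds falling within the control limits plus 3 SD of them, cut at about 14% in these data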;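 also: 0% = plate median of compound wells and 100% = 10 µM Aha-Tn7 peptide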
#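 System: human fibrin DD(E); quantity: Fibrin-DD(E) at 2 µM final; also added: fluorescent Tn7 probe at 0.1 µM; compound dosing: single nominal test concentration of 8.3 µM per compound; schedule: 10 min preincubation, 3 h with tracer, room temperature; detection: fluorescence polarization of the labelled Tn7 tracer; repeats: one replicate per compound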
# TCR-CD3 inh = human TCR-CD3 binding inhibition; TAMRA-labeled TCR probe fluorescence, biochemical; inhibition, % at 9.4 µM; 360,000 tested, 0.37% active;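 also: recombinant mutant TCR 2C K166C tagged with TAMRA read by polarization; 0% = receptor in buffer alone and 100% = receptor with positive control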
# HTRA1 inhibitor = inhibitors of human serine peptidase HTRA1; Q92743; recombinant HTRA1, FP-rhodamine activity-based probe, fluorescence polarization; inhibition, % at 5.96 µM; 340,000 tested, 0.5% active; AID 504803; in the data active = inhibition above about 36%;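 also: 0% = enzyme with DMSO and 100% = wells lacking enzyme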
# Target sequence (Q92743 whole entry, looked up): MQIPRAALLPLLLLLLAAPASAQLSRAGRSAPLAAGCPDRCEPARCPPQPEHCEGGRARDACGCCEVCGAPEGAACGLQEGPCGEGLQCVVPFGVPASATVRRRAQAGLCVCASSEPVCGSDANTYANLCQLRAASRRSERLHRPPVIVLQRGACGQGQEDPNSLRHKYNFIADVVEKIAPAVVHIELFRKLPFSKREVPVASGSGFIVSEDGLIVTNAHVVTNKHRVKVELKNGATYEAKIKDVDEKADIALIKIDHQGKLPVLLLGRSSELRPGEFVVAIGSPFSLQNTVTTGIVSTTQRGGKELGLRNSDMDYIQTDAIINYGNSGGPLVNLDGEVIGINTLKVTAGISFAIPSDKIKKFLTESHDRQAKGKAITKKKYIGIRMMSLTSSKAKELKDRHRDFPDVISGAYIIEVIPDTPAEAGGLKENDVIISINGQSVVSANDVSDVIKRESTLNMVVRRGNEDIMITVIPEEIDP
# BSA TAMRA ctr = BSA probe counter-screen for TCR-CD3 inhibitors; TAMRA-labeled BSA probe fluorescence counterscreen; shares compounds with TCR-CD3 inh; 1,200 tested, 10% active; AID 652035; inhibition, % at 9.4 µM; in the data active = inhibition above about 23%;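 also: 0% = buffer low control and 100% = reference high control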
# TCR-CD3 inh conf = confirmation of human TCR-CD3 interaction inhibitors; TAMRA-labeled TCR probe fluorescence binding assay; shares compounds with TCR-CD3 inh; inhibition, % at 9.4 µM; 1,200 tested, 48% active
# The depositor's hits bear a star; nt = no result given; ! = a repeat was not active. This is a sample that favours compounds with a hit; in the whole collection about 1.3% have one here. Rule as the data show it, unless noted: active = inhibition above about 19%; inactive = the rest.
SMILES,Tn6 DDE FP,mABHD4 FP,Tn7 DDE FP,TCR-CD3 inh,HTRA1 inhibitor,BSA TAMRA ctr,TCR-CD3 inh conf
N#CCC(=O)Nc1ccc(C(=O)OCC(=O)Nc2cc(-c3ccccc3)nn2-c2ccccc2)cc1,-3.7,-12.0,1.5,52.3*,-64.8,14.1,21.3*
O=C(c1ccco1)N1CCN(C(=O)c2ccc(CS(=O)c3cccc(Cl)c3)o2)CC1 (stereo unspecified),6.7,-0.2,0.1,-4.3,2.5,nt,nt
Cc1ccc(S(=O)(=O)Nc2ccccc2F)cc1C(=O)NNC(=O)c1ccccc1O,0.7,4.9,7.0,19.1*,26.4,12.0,25.2*
O=C1NN=COc2ccccc21,4.3,-2.9,4.0,21.1*,6.0,-12.2,11.2
O=C(c1ccc2nc(-c3ccco3)c(-c3ccco3)nc2c1)N1CCN(c2ncccn2)CC1,-5.7,32.6*,2.9,29.3*,22.2,-0.9,24.8*
COc1ccc(NC(=O)NNC(=O)c2cc3ccccc3cc2O)cc1,-3.2,-2.4,-1.0,24.7*,0.8,-8.1,22.1*
CCC(C)Sc1ccc(-c2nc3ccc(C)cn3c2NCc2ccccc2)cc1OC (stereo unspecified),nt,nt,nt,nt,12.3,nt,nt
Cc1ccccc1CNC1CCCCC1,-8.3,-0.5,-0.1,2.1,0.9,nt,nt
COc1cccc(-c2nnc(SCC3CNC(=O)O3)n2-c2ccc(Cl)cc2)c1 (stereo unspecified),-7.4,2.5,5.0,-12.6,-3.8,nt,nt
CCOc1ncccc1C(=O)N1CCN(C(c2ccccc2)c2ccccc2)CC1,3.2,-0.6,-4.7,3.5,-9.9,nt,nt
CC(C)[C@H](NC(=O)c1ccco1)C(=O)OCC(=O)c1ccc2c(c1)NC(=O)CO2,-6.2,-0.1,-2.8,118.1*,-5.5,1.5,3.2
COc1cc(Br)cc(C(c2c(C)n(C)n(-c3ccccc3)c2=O)c2c(C)n(C)n(-c3ccccc3)c2=O)c1O,1.8,2.8,7.5,-6.2,nt,nt,nt
O=C1[C@H]2[C@@H](c3ccc(C(F)(F)F)cc3)N[C@]3(CCCN(Cc4ccc(C(F)(F)F)cc4)C3=O)[C@H]2C(=O)N1Cc1ccccc1,-5.1,-17.9,7.3,7.4,-37.6,nt,nt
N/C(=N\c1nc(CSc2nc3ccccc3s2)cc(=O)[nH]1)Nc1ccc(F)cc1,-3.2,1.0,1.2,-1.1,-0.2,nt,nt
COc1ccc(COC(=O)c2ccc(S(=O)(=O)N3CCCCC3)cc2)cc1OC,-6.3,-3.0,0.7,-3.9,4.5,nt,nt
CCOC(=O)Cc1c(Sc2ccccc2)c2cc(C)ccc2n1C,-0.3,1.7,2.5,-4.1,-8.8,nt,nt
COc1ccc(-c2cn(CCC(=O)O)c(C)n2)cc1,-1.9,0.2,-3.0,0.8,-0.1,nt,nt
COc1ccc(NC(=O)CSc2sc3c(O)cc(=O)[nH]c3c2C#N)c(OC)c1,-13.0,4.8,0.6,28.7*,-7.4,-5.8,20.1*
NS(=O)(=O)c1ccc(N=Nc2c[nH]c(=O)c(O)c2)cc1,-6.4,14.4,1.3,26.0*,17.4,14.3,36.3*
O=C(NNC(=O)c1cc2ccccc2cc1O)Nc1ccc(F)cc1F,-12.6,1.1,-4.7,19.9*,18.0,4.5,19.1*
COc1cc2cccc(OC)c(=O)c2c(OC)c1OC,-0.2,15.8,0.8,6.2,-17.3,nt,nt
Nc1nnc(CC(=O)N/N=C\c2cc([N+](=O)[O-])ccc2O)s1,-1.6,24.0,-0.6,35.8*,3.5,-5.9,25.4*
NC(=O)c1ccc(-n2nnnc2SCC(=O)c2ccc(O)c(O)c2)cc1,0.4,22.7,5.2,28.4*,28.8,-10.1,38.9*
O=C(CCC(=O)c1cccs1)NNC(=O)c1ccccc1O,-2.5,9.8,2.1,48.4*,7.6,-11.6,28.3*
Fc1ccc(C(c2ccc(F)cc2)N2CCN(C/C=C/c3ccccc3)CC2)cc1,3.8,12.2,5.8,5.5,-17.3,nt,nt
SMILES,Tn6 DDE FP,mABHD4 FP,Tn7 DDE FP,TCR-CD3 inh,HTRA1 inhibitor,BSA TAMRA ctr,TCR-CD3 inh conf
COc1ccc(O)c(/C=N/NC(=O)c2c(C)nnn2-c2nonc2N)c1,-6.7,4.6,-0.4,25.5*,4.3,-4.5,10.1
CC1CCN(S(=O)(=O)c2ccc(NC(=O)Cn3nnc(-c4ccccc4F)n3)cc2)CC1,1.8,-6.5,2.5,19.7*,-37.8,8.9,23.7*
O=C(CCNC(=O)c1ccc(Br)cc1)NNC(=O)c1ccccc1O,2.0,8.5,-0.7,22.5*,22.0,-7.6,20.4*
CCc1cc(Cl)c(OC)c(C(=O)NC[C@@H]2CCCN2CC)c1O,2.0,9.3,-7.8,28.8*!,-2.8,0.2,1.4
CC(=O)Nc1ccc(N/C=C2/CCCC2=O)cc1,-2.2,6.0,2.0,-12.2,14.6,nt,nt
C/C=C1\NC(=O)[C@H](C)NC(=O)[C@@H](NC(=O)[C@@H](Cc2ccc(O)cc2)NC(=O)[C@@H](NC(=O)/C(C)=C/C)C(C)C)[C@@H](C)OC(=O)[C@H](CCCCc2ccc(O)cc2)NC(=O)[C@@H](CCC(=O)O)NC1=O,5.6,1.9,-7.2,-4.0,18.5,nt,nt
COC(=O)Cc1nc(NC(=O)c2cccs2)sc1C,nt,nt,nt,nt,0.7,nt,nt
O=C(NNC(=O)c1ccccc1O)c1ccc(Br)cc1,4.7,3.5,0.7,22.7*,24.3,-3.6,20.9*
COc1ccccc1N1CCN(c2ccc(N3C(=O)CCC3=O)cc2[N+](=O)[O-])CC1,-2.8,8.0,-4.8,2.8,-5.8,nt,nt
CCN(CC)S(=O)(=O)c1ccc(NC(=O)Nc2cccc(C(F)(F)F)c2)cc1,-7.7,-235.1,-4.7,81.2*,-133.1,24.0*,53.5*
CC(=O)c1cccc(NC(=O)CSc2ccc(-c3ccco3)nn2)c1,-11.8,18.2,-6.8,25.6*,-4.0,2.5,6.1
COC(=O)[C@@]12C[C@@H](CC(=O)N3CCC(c4ccccc4)CC3)C(=O)N(Cc3ccc4c(c3)OCO4)C1=CCC(C)(C)C2,4.0,-3.3,-2.6,-2.4,nt,nt,nt
COc1ccccc1C(=O)NNC(=S)NC(=O)c1cc(OC)c(OC)c(OC)c1,-4.4,1.7,1.5,19.0*,0.2,-6.8,8.8
COc1ccc(C(=O)N/N=C/c2c[nH]c3ccccc23)cc1,-6.1,-3.4,2.9,1.3,0.4,nt,nt
CC(=O)NC(CC(=O)NNC(=O)c1cc2ccccc2cc1O)c1ccccc1 (stereo unspecified),3.5,16.9,2.5,49.9*,15.0,-4.3,31.0*
CCN(CC)C(=O)CSc1ncnc2c(-c3cccs3)nsc12,2.2,4.6,-2.9,19.9*,-31.8,-4.1,11.5
N#Cc1ccc(/C=N/NC(=S)Nc2ccc(S(=O)(=O)N3CCOCC3)cc2)cc1,3.6,3.3,2.7,-1.6,-11.1,nt,nt
OCCOCCN1CCN(C2=Nc3ccccc3Sc3ccccc32)CC1,3.8,-3.9,7.1,-6.4,4.1,nt,nt
